Active and inactive are the calls of the source.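 The calls were made as follows, unless noted: active = fluorescence slope higher than the sample average by over 3 SD (cut at about -0.22 in these data, passing the limit was not always enough); inactive = the rest.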

Experiment [1] in a line: inhibitors of TNFa-induced NFkB p65 translocation, primary screen, imaging, HUVEC, MLSMR starter and 10KST1 sets (AID 438;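 active = inhibition above 20% together with a positive visual image hit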;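 also: compound added about 3h40 before a 20 min TNFalpha stimulation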;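 as to inhibition: signal is the nuclear over cytoplasmic p65 intensity ratio per well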). Conditions: HUVEC TNFa-induced p65 nuclear translocation; cell count: measured here: nuclei count (cytotoxicity indicator), at 2.08 µM; inhibition: at 2 µM, stronger effect = higher value, 0% TNFa-plus-vehicle, 100% no-TNFa wells.
Experiment [2] can be described thus: endothelial E-selectin expression blockers – imaging, HUVEC, immunofluorescence, MLSMR starter and 10KST1 sets, primary screen (AID 487;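 active = visually confirmed hit in the image check and inhibition above 20%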;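 as to inhibition: signal is fraction of cell area covered by stained E-selectin grains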;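 as to nuclei count: 100% = median nuclei count of all wells on the same plate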). Conditions: HUVEC TNFalpha-induced E-selectin immunofluorescence imaging, at 2 µM; inhibition: stronger effect = higher value; nuclei count: measured here: cell number, toxicity.
The nature of experiment [3]: Primary imaging screen for DUSP6 inhibitors that restore phospho-Erk in transfected HeLa cells, chemical complementation (AID 609;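 active = compounds giving at least 50% inhibition in the cell-based MKP-3 phosphatase rescue imaging test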;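 as to inhibition: phospho-Erk level distribution per well compared with pooled transfected vehicle control wells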). Conditions: HeLa MKP-3 transfected, phospho-Erk imaging KS statistic, at 10 µM, cells stimulated with TPA for 15 min.
Experiment [4] addresses Dual specificity protein phosphatase 6 (Homo sapiens) (UniProt Q16828). Described as above. Conditions: HeLa MKP-3 transfected, phospho-Erk imaging KS statistic; at 10 µM; stronger effect = higher value; cells stimulated with TPA for 15 min.
Experiment [5] has as its target Voltage-gated potassium channel subunit beta-2 (Rattus norvegicus) (UniProt P62483). Briefly: inhibitors of rat Kvbeta2 reductase activity – biochemical, NADPH fluorescence, primary screen (AID 622).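 Also: slope of raw intensity against log time taken from 70 to 1610 s.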 To be noted: recombinant KvBeta, 4-cyanobenzaldehyde reduction, at 10 µM, stronger effect = higher value.
Experiment [6] shares this target. Briefly: enhancers of rat Kvbeta2 NADPH turnover – biochemical, NADPH fluorescence, primary screen (AID 623;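 active = NADPH fluorescence slope more negative than the mean of all samples by about 3 SD, 99.7% confidence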;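 also: fluorescence intensity change per second fitted from 20 to 320 s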). Conditions: Recombinant KvBeta, NADPH fluorescence decrease slope, 10 min; at 10 µM; stronger effect = lower value.
Experiment [7] has as its target Muscarinic acetylcholine receptor M4 (Homo sapiens) (UniProt P08173). Briefly: M4-linked GIRK flux change, two-sided – cell-based, HEK293 M4/GIRK, thallium flux, BTC-AM, M4 allosteric agonist project, primary screen (AID 625;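 active = fluorescence slope after compound addition differing from the mean of all tested samples at 99.7% confidence, mostly higher but some lower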;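 also: thallium influx through GIRK channels coupled to M4 in HEK293 cells with BTC-AM dye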). To be noted: at 10 µM, actives lie on both sides. The essentials: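 assay system = HEK293 cells with M4 receptor and GIRK channels | medium = pH 7.3 thallium assay buffer | doses = 10 µM final, single point | timing = cells overnight at 37 °C, BTC-AM loading 1 h, reads 2 min total | signal = BTC-AM fluorescence, 1 Hz kinetic reads | read-out = post-addition slope, 15–24 s, of baseline-normalized fluorescence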

Experiment [8] is described as follows: inhibitors of larval lipid processing in zebrafish, primary screen, whole organism, PED6 fluorescence, gall bladder and intestine (AID 686;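 active = a full or partial loss of lipid-probe fluorescence in the fish gall bladder, intestine or both, judged by eye; inactive = no fluorescence loss, or compound toxic to the fish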;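 also: larvae 5 to 7 days old with five fish per well; signal comes from phospholipase A2 cleavage of quenched PED6 carried via bile; overnight exposure to compound and PED6 before scoring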). To be noted: Zebrafish larvae PED6 lipid processing, fluorescence scoring; screened at 20 µM (by protocol). In a few lines:
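Also added: quenched phospholipase substrate PED6, 100 nM final, ingested by larvae; System: zebrafish larvae, 5-7 d; Quantity: 5 larvae per well; Compound: 20 µM single dose; Schedule: overnight compound and PED6 incubation; Read-out: visual per-well fluorescence inhibition score; Measured by: By-eye fluorescence microscopy; Medium: E3.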

Experiment [9] is described as follows: loss of swimming-algae plug formation – whole organism, Chlamydomonas reinhardtii, WT vs cilia-less mutant, absorbance, 96-well, primary screen (AID 463189;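 active = inhibition at or above 50% relative to wild type and mutant plate controls; inactive = inhibition below 50%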;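 also: 0% = wild type cc124 cells in DMSO and 100% = ciliumless bld1 mutant cells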). Conditions: Chlamydomonas reinhardtii gravitaxis, OD600 absorbance, 2 days; at 10 µM; stronger effect = higher value.
[10] abbreviates: measured here: cell density z-score.
Setting [11] is: measured here: nuclear c-Myc green intensity z-score.
Where [12] appears, read: measured here: nuclear pErk red intensity z-score, stronger effect = higher value.

Sequence of Voltage-gated potassium channel subunit beta-2 (Rattus norvegicus) (P62483 whole entry, looked up): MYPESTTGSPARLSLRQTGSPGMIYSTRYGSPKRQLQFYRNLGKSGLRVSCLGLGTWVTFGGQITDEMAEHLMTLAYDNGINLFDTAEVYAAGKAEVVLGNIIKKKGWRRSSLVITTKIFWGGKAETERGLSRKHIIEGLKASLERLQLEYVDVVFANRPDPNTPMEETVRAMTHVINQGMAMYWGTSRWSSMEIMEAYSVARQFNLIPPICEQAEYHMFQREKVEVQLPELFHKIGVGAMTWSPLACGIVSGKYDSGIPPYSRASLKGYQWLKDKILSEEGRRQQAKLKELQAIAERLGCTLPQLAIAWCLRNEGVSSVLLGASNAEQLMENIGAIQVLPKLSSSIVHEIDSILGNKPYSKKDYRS
Sequence of Dual specificity protein phosphatase 6 (Homo sapiens) (Q16828 whole entry, looked up): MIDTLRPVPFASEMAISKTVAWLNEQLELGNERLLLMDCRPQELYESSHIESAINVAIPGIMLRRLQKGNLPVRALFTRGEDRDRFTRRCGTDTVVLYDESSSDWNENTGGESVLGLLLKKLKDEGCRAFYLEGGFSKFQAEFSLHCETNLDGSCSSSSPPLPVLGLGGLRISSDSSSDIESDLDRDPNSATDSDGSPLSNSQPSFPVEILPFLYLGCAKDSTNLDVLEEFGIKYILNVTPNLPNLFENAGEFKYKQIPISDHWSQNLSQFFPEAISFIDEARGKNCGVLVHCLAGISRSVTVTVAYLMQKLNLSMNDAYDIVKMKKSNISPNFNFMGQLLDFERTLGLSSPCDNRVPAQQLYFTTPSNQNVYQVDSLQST
Sequence of Muscarinic acetylcholine receptor M4 (Homo sapiens) (P08173 whole entry, looked up): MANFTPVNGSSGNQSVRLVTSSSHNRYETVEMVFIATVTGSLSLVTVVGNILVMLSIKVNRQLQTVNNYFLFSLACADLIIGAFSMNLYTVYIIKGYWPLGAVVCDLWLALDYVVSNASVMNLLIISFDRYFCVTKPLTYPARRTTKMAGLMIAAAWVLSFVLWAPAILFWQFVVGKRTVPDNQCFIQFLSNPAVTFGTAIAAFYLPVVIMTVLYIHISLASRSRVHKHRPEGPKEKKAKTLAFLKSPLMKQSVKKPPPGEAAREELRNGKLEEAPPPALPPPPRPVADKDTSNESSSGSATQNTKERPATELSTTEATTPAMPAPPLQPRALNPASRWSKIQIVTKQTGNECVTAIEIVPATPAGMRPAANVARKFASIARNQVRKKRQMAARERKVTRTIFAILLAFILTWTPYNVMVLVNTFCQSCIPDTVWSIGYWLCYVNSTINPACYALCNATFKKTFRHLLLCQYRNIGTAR

Take `COC(=O)c1sc(NC(=O)c2oc3ccccc3c2C)nc1C`: the cell count in experiment [1] is 594. Also, the inhibition (commonly the change of the read-out against control, counted positive when it falls) is -0.2% (inactive) in experiment [1], -146% (inactive) in experiment [2], 25.8% (inactive) in experiment [4] and -10.3% (inactive) in experiment [9]. The compound further displayed a nuclei count in experiment [2] of 150%. The figures for the z-score in experiment [3] (setting [10]), in [3] (setting [11]) and in [3] (setting [12]) were 0.222, -0.561 and -0.214, respectively. Further, the fluorescence slope in [5] was -0.269 (inactive); in [7], 0.00832 (inactive). Moreover, the NADPH fluorescence slope in [6] was -4e-05 (inactive). In experiment [8], the outcome was inactive.
On to `CC(Sc1ccc2ccccc2n1)C(=O)O` (stereo unspecified), for which the cell count in experiment [1] was determined as 709. In addition, the inhibition in experiment [1] is -5.5% (inactive); in experiment [2] it was 23% (inactive); in [4], 7.21% (inactive); in experiment [9], -8.1% (inactive). Moreover, in [2], the nuclei count stood at 185%. In addition, the z-score in experiment [3] (setting [10]) was 0.12; in experiment [3] (setting [11]), 0.234; in experiment [3] (setting [12]), -0.321. The fluorescence slope is -0.478 (inactive) in experiment [5] and 0.00615 (inactive) in experiment [7]. In [6], the NADPH fluorescence slope is -9e-05 (inactive). For the same compound, the compound was called inactive in [8].
For `Nc1ccc2c3c(cccc13)CC2`, in [1], the cell count came to 400. The inhibition in [1] is -4.5% (inactive); in [2], -74% (inactive); in [4] it was 9.37% (inactive); in experiment [9] it was -6.34% (inactive). In experiment [2], the nuclei count came out at 108%. Also, the z-score in [3] (setting [10]) is 0.938; in experiment [3] (setting [11]), 0.125; in experiment [3] (setting [12]), -0.141. Further, the fluorescence slope was -0.281 (inactive) in [5] and 0.00407 (inactive) in [7]. Further, the NADPH fluorescence slope in [6] was -2.2e-05 (inactive). Moreover, in experiment [8], the result was inactive.
With `O=C(O)CCCC(=O)N1CCN(C(c2ccccc2)c2ccccc2)CC1`, the cell count in experiment [1] was found to be 593. The inhibition in [1] was 2% (inactive); in experiment [2], 16.4% (inactive); in experiment [4], -9.53% (inactive); in experiment [9], -16% (inactive). For the same compound, in experiment [2], the nuclei count was determined as 93.4%. The z-score in experiment [3] (setting [10]) was 0.508; in experiment [3] (setting [11]), 0.369; in experiment [3] (setting [12]) it was -2.19. Moreover, the results for the fluorescence slope in [5] and in [7] were -0.501 (inactive) and 0.00548 (inactive), respectively. The NADPH fluorescence slope in experiment [6] was -2.2e-05 (inactive). For the same compound, the compound was classed as inactive in experiment [8].
Regarding `CC(NC(=O)CSc1nc2c(cc1C#N)CN(C)CC2)c1ccccc1` (stereo unspecified), in [1], the cell count worked out at 739. The inhibition is 5.9% (inactive) in [1], -3.5% (inactive) in [2], 6.04% (inactive) in experiment [4] and 11.3% (inactive) in [9]. This compound also registered a nuclei count in experiment [2] of 170%. Further, the z-score in experiment [3] (setting [10]) is 0.748; in [3] (setting [11]), -0.601; in experiment [3] (setting [12]), -0.682. Moreover, the figures for the fluorescence slope in experiment [5] and in experiment [7] were -0.429 (inactive) and 0.00365 (inactive), respectively. For the same compound, the NADPH fluorescence slope in experiment [6] is -3.9e-05 (inactive). Also, in experiment [8], the compound was classed as inactive.
As for `O=C(O)C1CC(=O)N(Cc2cccs2)C1` (stereo unspecified), in [1], the cell count worked out at 557. In addition, the inhibition is -4.7% (inactive) in experiment [1], -73.2% (inactive) in experiment [2], 17.8% (inactive) in experiment [4] and -9.05% (inactive) in experiment [9]. Further, the nuclei count in experiment [2] came out at 165%. The z-score is 0.677 in [3] (setting [10]), 0.857 in experiment [3] (setting [11]) and -1.54 in experiment [3] (setting [12]). The results for the fluorescence slope in experiment [5] and in experiment [7] were -0.404 (inactive) and 0.00636 (inactive), respectively. Further, the NADPH fluorescence slope in experiment [6] is -3e-05 (inactive). The compound was called inactive in [8].
As to `C=CCNc1nc(C)nc(OC)n1`, the cell count in experiment [1] is 634. The inhibition is -0.1% (inactive) in [1], 69.9% (active) in experiment [2], 14.7% (inactive) in [4] and -10.1% (inactive) in experiment [9]. The nuclei count in experiment [2] came out at 85.8%. For the same compound, the z-score was -3.44 in [3] (setting [10]), 2.82 in experiment [3] (setting [11]) and 1.07 in experiment [3] (setting [12]). The fluorescence slope was -0.481 (inactive) in [5] and 0.00536 (inactive) in experiment [7]. The NADPH fluorescence slope in experiment [6] is -4.7e-05 (inactive). The compound was called inactive in experiment [8].

The values above are taken from PubChem BioAssay.
